# Results of several laboratories.
# Compare with care: the assays were run in different laboratories.
# Target: RAC-beta serine/threonine-protein kinase (AKT2, Homo sapiens, UniProt P31751)
observed,method,concentration,remaining binding [%],SMILES
cell-free assay,competition with immobilised ligand,1 µM,100,CCCOc1ccc([C@H]2[C@H](C(=O)O)[C@@H](c3ccc4c(c3)OCO4)CN2CC(=O)Nc2c(CC)cccc2CC)cc1
binding,,1 µM,100,CN(C)c1ncc(F)c(-c2cnn3ncccc23)n1
binding,competition with immobilised ligand,1 µM,100,C=CC(=O)N1CCC(C(=O)NCC(=O)N2CCN(c3nc(-c4cnc(N)nc4C(F)F)nc(N4CCOCC4)n3)CC2)CC1
binding,,1 µM,88,CN(C)c1nccc(-c2cnc3ncccn23)n1
cell-free assay,competition with immobilised ligand,1 µM,88,O=C(O)[C@H]1[C@H](Cn2nnc3ccccc3c2=O)CC[C@@H]1C(=O)c1ccc(OCCC2CCOCC2)cc1
binding,competition with immobilised ligand,1 µM,100,COc1cnc(Nc2cccc(S(N)(=O)=O)c2)nc1N1CCN(c2ccccc2)C(=O)C1
binding,competition with immobilised ligand,1 µM,100,Nc1ncc2c(n1)-c1c([nH]c3ccc(C#CC4CC4)cc13)CCCC2
cell-free assay,competition with immobilised ligand,1 µM,98,Cc1c(NC(=O)c2cc(C(N)=O)nc3cc(F)ccc23)c(C(F)(F)F)nn1Cc1ccc(C#N)cc1
binding,competition with immobilised ligand,1 µM,94,COc1cnc(Nc2cccc(S(N)(=O)=O)c2)nc1N1CCN(c2ccccc2)CC1
binding,competition with immobilised ligand,50 nM,100,C[C@@H]1CN(c2ccc3ncc(-c4ccc5[nH]nc(C6CC6)c5c4)n3n2)C[C@H](C)O1
cell-free assay,competition with immobilised ligand,10 µM,70,CC(C)(C)c1ccc(-c2nc(CBr)nn2-c2cccc(O)c2)cc1
cell-free assay,competition with immobilised ligand,1 µM,72,CCC(=O)N[C@@H]1CC[C@H](C(=O)N(C)c2ccc(-c3nc4ccccc4o3)cc2)C1
binding,,1 µM,75,CN(CCCC(F)(F)F)c1nccc(-c2cnn3ncccc23)n1
binding,competition with immobilised ligand,1 µM,100,CCN1CCN(Cc2ccc(C(=O)Nc3ccc(C)c(Oc4ccc5c(c4)CC(=O)N5)c3)cc2C(F)(F)F)CC1
binding,competition with immobilised ligand,1 µM,89,O=C(c1ccc(Nc2ncc(Cl)c(-c3ccc(Cl)s3)n2)cc1)N1CCC(N2CCCC2)CC1
binding,competition with immobilised ligand,1 µM,100,O=C(NCC1CCOCC1)c1n[nH]cc1NC(=O)c1c(F)cccc1F
binding,,1 µM,100,C[C@H]1CCN(c2nccc(-c3cnn4ncccc34)n2)C1
cell-free assay,competition with immobilised ligand,0.1 µM,100,CC(C)CC(=O)N1CCc2nc(-c3ccc(Br)cc3)nc(N(C)Cc3ccccc3)c2C1
binding,competition with immobilised ligand,1 µM,87,O=C(NCCCN1CCOCC1)c1ccc(Nc2nccc(-c3cc4ccccc4s3)n2)cc1
cell-free assay,competition with immobilised ligand,1 µM,84,N#CC1(c2ccccn2)CCN(Cc2cc(C(=O)N3CCCC3)c(=O)n3ccccc23)CC1
binding,,1 µM,100,CC1CCCN1c1nccc(-c2cnn3ncccc23)n1 (stereo not drawn)
binding,competition with immobilised ligand,1 µM,100,O=C(NCCCN1CCOCC1)c1ccc(Nc2ncc(Cl)c(-c3ccc(Cl)s3)n2)cc1
binding,,1 µM,100,N[C@H]1CCN(c2nccc(-c3cnn4ncccc34)n2)C1
cell-free assay,competition with immobilised ligand,0.1 µM,98,Cc1c[nH]c2nccc(Oc3c(F)cc(Nc4cc(Cl)nc(N)n4)cc3F)c12
